One may read the inhibition as the relative decrease from the control value, in per cent.

The values below come from ChEMBL document CHEMBL4765301, “Discovery of novel TNNI3K inhibitor suppresses pyroptosis and apoptosis in murine myocardial infarction injury” (Eur J Med Chem, 2020).

SMILES strings stand for the structures. The source made the active and inactive calls. No cut-off for these calls is given here.

Series [1] has as its system H9c2. Put plainly: Inhibition of OGD-induced apoptosis in rat H9c2 cells assessed as reduction in cytochromeC level by Western blot analysis. In kind it is functional, cell-based. As to conditions: dose 0.5-1 µM. In a few lines: (§1)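 H9c2 cells under OGD were treated with saline or 0.5 or 1.0 µM inhibitor. Cells were trypsinised, washed in cold PBS, lysed in RIPA with sonication and centrifuged 30 min. Total protein was quantified and separated by SDS-PAGE, then transferred to PVDF. Blots were probed with primary and secondary antibodies and detected by ECL.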
(In general: Immunoblotting shows a protein as a band on a membrane.)

The subject of series [2] is H9c2. Briefly: Inhibition of OGD-induced apoptosis in rat H9c2 cells assessed as reduction in caspase1 level at 0.5 to 1 uM by Western blot analysis. In kind it is functional, cell-based. The settings on record: dose 0.5-1 µM. In a few lines: as §1
The subject of series [3] is H9c2. Briefly: Inhibition of JNK phosphorylation in rat H9c2 cells at 0.5 to 1 uM by Western blot analysis. The series is classed as cell-based. The settings on record: dose 0.5-1 µM. In outline:
as §1

Series [4] relates to H9c2. Briefly: Inhibition of OGD-induced apoptosis in rat H9c2 cells assessed as viable cells at 1 uM incubated for 24 hrs by annexinV-FITC and PI staining based flow cytometry analysis (reference value: 85 %). The series is classed as functional.
Series [5] relates to H9c2. Briefly: Inhibition of OGD-induced apoptosis in rat H9c2 cells assessed as viable cells at 0.5 uM incubated for 24 hrs by annexinV-FITC and PI staining based flow cytometry analysis (reference value: 85 %). In kind it is functional. For orientation: Flow cytometry measures light scatter and fluorescence of single cells or particles in a stream.
Series [6] relates to H9c2. Put plainly: Inhibition of OGD-induced apoptosis in rat H9c2 cells assessed as reduction in GSDMD level at 0.5 to 1 uM by Western blot analysis. The series is classed as functional, cell-based. As to conditions: dose 0.5-1 µM. In outline:
as §1

Series [7] deals with Mus musculus. Put plainly: Cardioprotective activity in C57BL/6 mouse model of myocardial infarction assessed as reduction in left ventricular inflammatory cells at 25 mg/kg, ip administered for 28 days and measured on day 28 by H and E staining based fluorescence microscopy. As to conditions: time 28.0 day. The series is classed as functional, organism-based. In outline: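 MI made in male C57BL/6 mice (5-6 weeks) by permanent LAD ligation under ip ketamine (100mg/kg)/xylazine (10mg/kg), ventilated. Groups: sham, saline (NS), inhibitor 25 mg/kg ip every two days, n=4. Hearts examined after 28 days; TTC, Masson's trichrome and H&E staining of sections for infarct, collagen/scar, LV inflammatory cells and dilatation.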

Series [8] deals with H9c2. Briefly: Inhibition of OGD-induced apoptosis in rat H9c2 cells assessed as early apoptotic cells at 0.5 uM incubated for 24 hrs by annexinV-FITC and PI staining based flow cytometry analysis (reference value: 3.53 %). The series is classed as functional.
Series [9] has as its system H9c2. Briefly: Inhibition of OGD-induced apoptosis in rat H9c2 cells assessed as reduction in caspase1 activation at 0.5 to 1 uM by Western blot analysis. The settings on record: dose 0.5-1 µM. In kind it is functional, cell-based. In a few lines: as §1
Series [10] concerns H9c2. Briefly: Inhibition of OGD-induced apoptosis in rat H9c2 cells assessed as necrotic cells at 0.5 uM incubated for 24 hrs by annexinV-FITC and PI staining based flow cytometry analysis (reference value: 2.45 %). The series is classed as functional.
Series [11] deals with Receptor tyrosine-protein kinase erbB-2 (Homo sapiens) (UniProt P04626). Briefly: Inhibition of recombinant human HER2 (676 to end residues) assessed as residual activity at 1 uM using poly(Glu, Tyr) 4:1 as substrate incubated for 40 mins by [gamma-33P]-ATP scintillation counting based radiometry assay relative to control.
A short description of series [12]: Toxicity in C57BL/6 mouse assessed as effect on morphology of main organs at 25 mg/kg, ip administered for 28 days and observed on day 28 by H and E staining based fluorescence microscopy. The settings on record: in vivo, 672 h, time 28 day. In kind it is organism-based. In a few lines:
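Main organs of MI-model C57BL/6 mice, given 25 mg/kg ip every two days or sham-operated, examined by H&E staining of tissue sections for morphology.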

Series [13] deals with Epidermal growth factor receptor (Homo sapiens) (UniProt P00533). Briefly: Inhibition of recombinant human EGFR (696 to end residues) assessed as residual activity at 1 uM using poly(Glu, Tyr) 4:1 as substrate incubated for 40 mins by [gamma-33P]-ATP scintillation counting based radiometry assay relative to control.
In series [14] the test system is Mus musculus. Put plainly: In vivo inhibition of TNNI3K in C57BL/6 mouse assessed as reduction in GSDMD at 25 mg/kg, ip administered for 28 days and measured on day 28 by immunohistochemical staining based fluorescence microscopy. As to conditions: time 28.0 day. The series is classed as functional, organism-based. In a few lines:
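Male C57BL/6 mice (5-6 weeks) with LAD-ligation MI; sham, saline or 25 mg/kg ip every two days, n=4, 28 days. Heart sections given EDTA (pH 8.0) or citrate (pH 6.0) microwave antigen retrieval, then primary antibody 30-40 min at 37°C. Detection by HRP polymer secondary with DAB (IHC) or fluorescent secondary (IF). Positive cells were quantified.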

In series [15] the test system is H9c2. Put plainly: Inhibition of OGD-induced apoptosis in rat H9c2 cells assessed as early apoptotic cells at 1 uM incubated for 24 hrs by annexinV-FITC and PI staining based flow cytometry analysis (reference value: 3.53 %). In kind it is functional.
Series [16] relates to H9c2. Put plainly: Inhibition of OGD-induced apoptosis in rat H9c2 cells incubated for 24 hrs by annexinV-FITC and PI staining based flow cytometry analysis. In kind it is functional, cell-based. The settings on record: dose 0.5-1 µM.
Series [17] deals with H9c2. Briefly: Inhibition of OGD-induced apoptosis in rat H9c2 cells assessed as reduction in NLRP3 level at 0.5 to 1 uM by Western blot analysis. In kind it is functional, cell-based. The settings on record: dose 0.5-1 µM. In a few lines: as §1
Series [18] has as its system H9c2. Briefly: Inhibition of OGD-induced apoptosis in rat H9c2 cells assessed as late apoptotic cells at 1 uM incubated for 24 hrs by annexinV-FITC and PI staining based flow cytometry analysis (reference value: 9 %). The series is classed as functional.
For series [19], the system named is H9c2. Put plainly: Effect on TNNI3K expression in rat H9c2 cells at 0.5 to 1 uM by Western blot analysis. As to conditions: dose 0.5-1 µM. The series is classed as functional, cell-based. In a few lines:
as §1

For series [20], the system named is H9c2. Briefly: Inhibition of OGD-induced apoptosis in rat H9c2 cells assessed as reduction in IL-1beta level at 0.5 to 1 uM by Western blot analysis. In kind it is functional, cell-based. As to conditions: dose 0.5-1 µM. In a few lines: as §1
Series [21] deals with H9c2. Briefly: Inhibition of OGD-induced apoptosis in rat H9c2 cells assessed as reduction in caspase1 level at 0.5 to 1 uM by immunofluorescence staining based fluorescence microscopy. In kind it is functional, cell-based. The settings on record: dose 0.5-1 µM. In a few lines: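 In OGD-exposed H9c2 cells treated with 0.5 or 1.0 µM inhibitor, intracellular distribution and co-localisation of caspase-1 and NLRP3 were assessed by immunofluorescence microscopy.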

The target in series [22] is Vascular endothelial growth factor receptor 1 (Homo sapiens) (UniProt P17948). Briefly: Inhibition of recombinant human FLT1 (783 to end residues) assessed as residual activity at 1 uM using KKKSPGEYVNIEFG as substrate incubated for 40 mins by [gamma-33P]-ATP scintillation counting based radiometry assay relative to control.
The subject of series [23] is H9c2. Put plainly: Inhibition of OGD-induced apoptosis in rat H9c2 cells assessed as reduction in proIL-1beta level at 0.5 to 1 uM by Western blot analysis. The series is classed as functional, cell-based. The settings on record: dose 0.5-1 µM. In outline:
as §1

Receptor tyrosine-protein kinase erbB-2 (Homo sapiens), sequence (P04626 whole entry): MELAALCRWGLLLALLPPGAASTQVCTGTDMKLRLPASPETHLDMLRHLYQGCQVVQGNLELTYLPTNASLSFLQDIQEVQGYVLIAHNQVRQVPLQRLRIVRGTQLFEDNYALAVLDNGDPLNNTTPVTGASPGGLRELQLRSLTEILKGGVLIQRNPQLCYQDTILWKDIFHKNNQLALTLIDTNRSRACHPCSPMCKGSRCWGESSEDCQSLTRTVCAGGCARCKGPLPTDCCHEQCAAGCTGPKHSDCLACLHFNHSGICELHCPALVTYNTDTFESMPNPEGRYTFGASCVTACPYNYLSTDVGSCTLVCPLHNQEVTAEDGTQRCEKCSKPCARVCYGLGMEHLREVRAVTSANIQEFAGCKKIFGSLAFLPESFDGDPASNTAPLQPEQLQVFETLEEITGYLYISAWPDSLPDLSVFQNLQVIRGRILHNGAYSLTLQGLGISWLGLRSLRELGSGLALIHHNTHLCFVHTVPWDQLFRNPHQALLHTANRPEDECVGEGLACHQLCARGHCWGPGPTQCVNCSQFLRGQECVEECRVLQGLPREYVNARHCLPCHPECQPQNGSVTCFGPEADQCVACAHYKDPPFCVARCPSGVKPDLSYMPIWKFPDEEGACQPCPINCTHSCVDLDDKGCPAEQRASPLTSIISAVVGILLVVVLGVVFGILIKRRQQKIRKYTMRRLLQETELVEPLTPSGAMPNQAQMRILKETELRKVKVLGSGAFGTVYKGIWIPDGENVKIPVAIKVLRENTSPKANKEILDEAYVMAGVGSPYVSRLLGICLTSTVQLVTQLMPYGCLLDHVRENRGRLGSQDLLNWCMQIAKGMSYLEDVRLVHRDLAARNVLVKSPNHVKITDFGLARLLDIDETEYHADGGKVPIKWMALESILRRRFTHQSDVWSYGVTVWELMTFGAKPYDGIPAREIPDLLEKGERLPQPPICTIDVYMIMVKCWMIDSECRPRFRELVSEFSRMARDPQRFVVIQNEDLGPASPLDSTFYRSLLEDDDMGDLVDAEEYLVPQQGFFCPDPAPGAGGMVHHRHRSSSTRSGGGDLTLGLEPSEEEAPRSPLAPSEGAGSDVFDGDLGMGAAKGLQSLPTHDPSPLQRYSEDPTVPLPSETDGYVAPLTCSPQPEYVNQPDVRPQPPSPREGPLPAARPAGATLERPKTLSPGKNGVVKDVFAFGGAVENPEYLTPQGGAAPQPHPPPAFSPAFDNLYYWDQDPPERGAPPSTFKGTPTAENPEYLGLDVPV
Epidermal growth factor receptor (Homo sapiens), sequence (P00533 whole entry): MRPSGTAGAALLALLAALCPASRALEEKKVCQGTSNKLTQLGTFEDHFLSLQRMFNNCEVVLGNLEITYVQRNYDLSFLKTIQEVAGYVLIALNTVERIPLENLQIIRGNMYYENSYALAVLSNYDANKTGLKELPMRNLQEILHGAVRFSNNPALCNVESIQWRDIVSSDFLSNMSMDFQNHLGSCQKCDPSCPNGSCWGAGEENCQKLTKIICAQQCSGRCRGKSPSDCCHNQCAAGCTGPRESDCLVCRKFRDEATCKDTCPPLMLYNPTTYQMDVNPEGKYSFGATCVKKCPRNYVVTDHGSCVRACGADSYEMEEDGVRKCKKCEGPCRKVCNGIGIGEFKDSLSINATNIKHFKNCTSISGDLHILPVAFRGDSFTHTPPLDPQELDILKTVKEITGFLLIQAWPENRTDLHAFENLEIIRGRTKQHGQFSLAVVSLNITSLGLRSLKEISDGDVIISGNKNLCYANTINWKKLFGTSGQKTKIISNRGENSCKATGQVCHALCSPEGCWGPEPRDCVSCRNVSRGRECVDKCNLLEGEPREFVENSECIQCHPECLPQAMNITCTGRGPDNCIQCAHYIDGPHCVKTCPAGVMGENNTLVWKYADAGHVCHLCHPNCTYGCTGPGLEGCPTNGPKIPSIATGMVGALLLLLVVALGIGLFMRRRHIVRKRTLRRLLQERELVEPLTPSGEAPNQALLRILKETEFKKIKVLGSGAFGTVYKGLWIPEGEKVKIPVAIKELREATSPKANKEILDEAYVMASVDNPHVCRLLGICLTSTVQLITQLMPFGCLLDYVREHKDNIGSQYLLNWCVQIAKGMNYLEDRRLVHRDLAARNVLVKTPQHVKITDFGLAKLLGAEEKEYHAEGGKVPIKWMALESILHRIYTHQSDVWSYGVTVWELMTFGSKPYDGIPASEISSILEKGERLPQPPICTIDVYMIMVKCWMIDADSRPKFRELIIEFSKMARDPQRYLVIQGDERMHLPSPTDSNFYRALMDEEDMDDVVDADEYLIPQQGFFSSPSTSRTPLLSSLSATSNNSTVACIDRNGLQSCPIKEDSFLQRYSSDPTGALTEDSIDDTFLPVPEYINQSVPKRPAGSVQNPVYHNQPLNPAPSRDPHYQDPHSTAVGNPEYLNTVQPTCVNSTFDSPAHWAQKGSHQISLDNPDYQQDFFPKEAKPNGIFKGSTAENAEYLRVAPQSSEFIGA
Vascular endothelial growth factor receptor 1 (Homo sapiens), sequence (P17948 whole entry): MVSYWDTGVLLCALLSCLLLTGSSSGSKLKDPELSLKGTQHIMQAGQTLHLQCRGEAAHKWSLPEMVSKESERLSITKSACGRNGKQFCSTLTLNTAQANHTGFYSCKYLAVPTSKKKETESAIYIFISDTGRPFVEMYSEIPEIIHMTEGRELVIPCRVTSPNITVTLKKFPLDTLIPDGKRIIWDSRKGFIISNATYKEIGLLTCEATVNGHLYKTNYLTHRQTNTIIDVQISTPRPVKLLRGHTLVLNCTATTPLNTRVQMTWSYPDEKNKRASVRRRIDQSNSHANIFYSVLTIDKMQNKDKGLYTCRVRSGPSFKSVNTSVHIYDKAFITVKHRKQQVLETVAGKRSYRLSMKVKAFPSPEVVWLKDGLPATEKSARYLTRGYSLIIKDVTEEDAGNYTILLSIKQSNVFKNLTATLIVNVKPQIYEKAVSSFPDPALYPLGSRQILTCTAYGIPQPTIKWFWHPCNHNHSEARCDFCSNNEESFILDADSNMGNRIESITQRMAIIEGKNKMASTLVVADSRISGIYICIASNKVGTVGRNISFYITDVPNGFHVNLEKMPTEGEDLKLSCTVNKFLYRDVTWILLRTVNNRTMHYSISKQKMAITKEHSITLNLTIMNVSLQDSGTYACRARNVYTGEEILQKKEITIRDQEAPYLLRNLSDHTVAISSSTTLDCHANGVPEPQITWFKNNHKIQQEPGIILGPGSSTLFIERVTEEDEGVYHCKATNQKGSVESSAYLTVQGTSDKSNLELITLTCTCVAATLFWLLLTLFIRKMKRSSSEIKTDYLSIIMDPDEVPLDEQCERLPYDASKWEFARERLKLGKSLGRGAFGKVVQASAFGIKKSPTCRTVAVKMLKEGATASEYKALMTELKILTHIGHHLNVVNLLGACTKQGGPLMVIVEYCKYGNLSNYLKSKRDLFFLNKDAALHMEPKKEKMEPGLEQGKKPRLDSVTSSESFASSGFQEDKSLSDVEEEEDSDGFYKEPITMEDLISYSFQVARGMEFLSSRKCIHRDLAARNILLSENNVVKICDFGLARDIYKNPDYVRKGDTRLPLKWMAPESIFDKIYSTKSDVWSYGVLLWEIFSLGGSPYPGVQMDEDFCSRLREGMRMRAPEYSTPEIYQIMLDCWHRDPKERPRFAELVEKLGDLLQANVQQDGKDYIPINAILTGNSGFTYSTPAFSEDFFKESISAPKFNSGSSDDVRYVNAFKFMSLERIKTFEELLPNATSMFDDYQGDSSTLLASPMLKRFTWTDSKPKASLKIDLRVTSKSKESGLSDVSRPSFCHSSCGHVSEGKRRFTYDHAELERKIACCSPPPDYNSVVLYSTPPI

As for `CN(C)CCCN1CCc2c(sc3ncnc(Nc4ccc(N(C)C)c(NC(=O)c5ccco5)c4)c23)C1`, the inhibition result in [1] and in series [16] was “Dose-dependent effect” each time. The inhibition result in [2], in series [3], in series [6], in series [19] and in series [23] was “inactive” in each case. The inhibition at 1 µM in series [4] was 90.7%; in series [15], 3.17%; in series [18], 5.02%. Also, the inhibition at 0.5 µM in [5] was 87%; in series [8] it was 3.59%; in series [10] it was 2.24%. Further, the outcome in series [7] was Active. The inhibition entry in series [9], in series [14], in series [17], in series [20] and in series [21] was “Active” each time. Further, the Activity in [11] is 96%; in series [12], “Non-Toxic”; in series [13], 81%; in [22], 91%.
